Source: paper PMC12145421 (NPJ Science of Food, 2025)
≈ marks a conversion by molar mass, not a printed value.

How the values were obtained:
[1] = Solubility studies of CoQ10 in water by HPLC; format: physicochemical
Method in brief: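 The powder was mixed with an equal volume of water to give a supersaturated solution. It was shaken at 200 rpm in a 25 °C water bath for 24 h. CoQ10 was measured by HPLC on a C8 column at 45 °C with methanol at 1 mL/min, against a 0.05–25 μg/mL standard curve. Triplicate independent experiments; mean ± SD.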

[2] = In vivo bioavailability study, plasma CoQ10 after oral administration to rats; conditions: male, SD, rat, 15 mg/kg
Method in brief: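 Six-week-old SPF male rats (180–200 g), acclimatised ≥3 days at 23–25 °C with a 12 h light/dark cycle, n = 5 per group, fasted 12 h. Oral 15 mg/kg dose in 0.5% (w/v) sodium CMC. Tail-vein blood at 0, 0.5, 1, 2, 4, 8, 12 and 24 h. Plasma extracted with n-propanol and assayed by HPLC against a 0–3000 ng/mL plasma standard curve. Non-compartmental model; AUC by linear trapezoid.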

solubility at 24 h [1]: 2.3 µg/mL (≈ 2.66 µM)
AUC(0-t) [2]: 196 ± 96.9 ng·h/mL
Cmax [2]: 50.3 ± 5.7 ng/mL
Tmax ([2]; Tmax, rats, oral, n = 5, plasma CoQ10): ~1 h
Compound: COC1=C(OC)C(=O)C(C/C=C(\C)CC/C=C(\C)CC/C=C(\C)CC/C=C(\C)CC/C=C(\C)CC/C=C(\C)CC/C=C(\C)CC/C=C(\C)CC/C=C(\C)CCC=C(C)C)=C(C)C1=O [CoQ10, Coenzyme Q10]
